Assay results from ChEMBL document CHEMBL4428038, “Overcoming chloroquine resistance in malaria: Design, synthesis and structure-activity relationships of novel chemoreversal agents” (Eur J Med Chem, 2016).
Calls of active or inactive are those of the source. No cut-off for these calls is given here.

Tests used:
[1] = test system: T1, Chloroquine resistance transporter (Plasmodium falciparum), Q9N623 [K76T]; assay: Inhibition of CRT K76T mutant in chloroquine-resistant Plasmodium falciparum NHP4559 assessed as reversal of chloroquine resistance by measuring reduction in chloroquine IC50 at 500 nM relative to chloroquine alone
T1 sequence (whole entry): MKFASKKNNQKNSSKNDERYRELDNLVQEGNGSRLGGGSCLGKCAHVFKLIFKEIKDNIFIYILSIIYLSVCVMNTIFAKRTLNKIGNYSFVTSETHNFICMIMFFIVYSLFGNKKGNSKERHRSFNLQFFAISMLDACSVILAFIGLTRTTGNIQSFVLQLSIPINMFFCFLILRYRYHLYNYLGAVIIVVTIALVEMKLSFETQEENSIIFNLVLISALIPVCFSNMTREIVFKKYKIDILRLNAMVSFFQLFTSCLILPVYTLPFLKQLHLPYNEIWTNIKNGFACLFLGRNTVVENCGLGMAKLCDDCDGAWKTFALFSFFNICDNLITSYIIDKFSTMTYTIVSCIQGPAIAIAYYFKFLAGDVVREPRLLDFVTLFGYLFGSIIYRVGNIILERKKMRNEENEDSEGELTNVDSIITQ

[2] = test system: T1, Chloroquine resistance transporter (Plasmodium falciparum), Q9N623 [K76T]; assay: Inhibition of CRT K76T mutant in chloroquine/artemisinin-resistant Plasmodium falciparum NHP4773 assessed as reversal of chloroquine resistance by measuring reduction in chloroquine IC50 at 500 nM relative to chloroquine alone
Plasmodium falciparum [3] = assay: Intrinsic antimalarial activity against chloroquine/artemisinin-resistant Plasmodium falciparum NHP4773 harboring CRT K76T mutant assessed as reduction in parasite viability at 500 nM; type: functional, organism-based
[4] = Resistance index, ratio of chloroquine IC50 for intermediate chloroquine-resistant Plasmodium falciparum 7G8 isolate MRA-154 CRT SVMNT haplotype mutant to chloroquine IC50 for chloroquine-sensitive Plasmodium falciparum 3D7 isolate MRA-102 at 500 nM
Procedure, shortened: (§1)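 Chloroquine IC50 was measured with the chemoreversal agent fixed at 500 nM in K1 or 7G8 and in sensitive 3D7 (means, n = 3). The resistance ratio is the chloroquine IC50 in K1 or 7G8 divided by the chloroquine IC50 in 3D7.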

[5] = Resistance index, ratio of chloroquine IC50 for chloroquine-resistant Plasmodium falciparum K1 isolate MRA-159 CRT CVIET haplotype mutant to chloroquine IC50 for chloroquine-sensitive Plasmodium falciparum 3D7 isolate MRA-102 at 500 nM; procedure, shortened: as §1
Plasmodium falciparum [6] = assay: Potentiation of chloroquine-induced antimalarial activity against chloroquine-sensitive Plasmodium falciparum 3D7 isolate MRA-102 assessed as concentration required for 50% reduction in chloroquine IC50 at 500 nM relative to chloroquine alone; type: functional, organism-based
[7] = Inhibition of CRT CVIET haplotype mutant in chloroquine-resistant Plasmodium falciparum K1 isolate MRA-159 assessed as reversal of chloroquine resistance by measuring reduction in chloroquine IC50 relative to chloroquine alone
Procedure, shortened: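 Chloroquine IC50 was determined in the presence of a fixed 500 nM chemoreversal agent, against chloroquine alone. The RMI is the ratio of chloroquine IC50 with agent to chloroquine IC50 alone. Mean of n = 3; two-tailed t test versus chloroquine without agent.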

TAMH = assay: Cytotoxicity against TAMH assessed as reduction in cell viability by CellTiter-Glo assay; type: cell-based; conditions: Mus musculus
Procedure, shortened: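 For TAMH (hepatocyte line) and AC10 (cardiomyocyte line), viability was read by ATP luminescence (CellTiter-Glo), and the value reported is IC50.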

[8] = Aqueous kinetic solubility of compound in pH 7.4 solution incubated for 24 hrs; type: physicochemical; conditions: aqueous solution pH 7.4, pH 7.4; read-out: Kinetic_solubility

Compound: c1ccc(CN[C@@H]2C3CCN(CC3)[C@@H]2Cc2ccccc2)cc1 (relative stereo)
- Ratio IC50 [1]: 0.47
- Ratio IC50 [2]: 0.45
- Activity (Plasmodium falciparum [3]): inactive
- Ratio IC50 [4]: 3.9
- Ratio IC50 [5]: 6.4
- Activity (Plasmodium falciparum [6]): inactive
- EC50 [7]: 170 nM
- IC50 (TAMH): > 100000 nM
- solubility kinetic at 24 h [8]: > 310 µg/mL
